ChEMBL document CHEMBL1132493, “Synthesis and in vitro evaluation of new 8-amino-1,4-benzoxazine derivatives as neuroprotective antioxidants” (J Med Chem, 1999)

Key:
[1] = (§1) In vitro neurotoxicity (Maximum Tolerated concentration[MTC]) was measured by quantification of cellular lysis after measurement of LDH activity released from damaged cells; assay type: toxicity, cell-based; conditions: mouse, HT-22 cells; read-out: MTC
[2] = (§2) In vitro neurotoxicity (concentration producing 50% toxicity [TC50]) was measured by quantification of cellular lysis after measurement of LDH activity released from damaged cells; assay type: cell-based; conditions: mouse, HT-22 cells; read-out: TC50 (the source's name)
HT-22 [3] = assay: In vitro neurotoxicity (concentration producing 50% toxicity [TC50]) was measured by (MTT) reduction assay on murine HT-22 hippocampal cell cultures and compared to those of parent exifone; assay type: functional; conditions: Mus musculus, read-out: TC50 (the source's name)
HT-22 [4] = assay: In vitro neurotoxicity (Maximum Tolerated concentration[MTC]) was measured by (MTT) reduction assay on murine HT-22 hippocampal cell cultures and compared to those of parent exifone; assay type: functional, Mus musculus
HT-22 [5] = assay: In vitro neuroprotective activity estimated through their protective effects against L-homocysteic acid(L-HCA) cytotoxicity) on murine HT-22 hippocampal cell cultures and compared to those of exifone(MTT reduction assay); assay type: functional, Mus musculus
HT-22 [6] = assay: (§3) The concentration producing 50%protection (PC50) was measured by lactate dehydrogenase (LDH) activity. In vitro neuroprotective activity estimated through their protective effects against L-homocysteic acid(L-HCA) cytotoxicity on murine HT-22 hippocampal cell cultures and compared to those of exifone; assay type: functional, Mus musculus
[7] = Ratio of MTC to PC50 after measurement of LDH activity; Safety ratio; assay type: functional
In short: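 Safety index: MTC divided by PC50, both from LDH release in HT-22 cells. MTC comes from 48 h drug exposure alone; PC50 from 1 h antioxidant pretreatment followed by 48 h 2 mM L-HCA exposure. Both derived by linear regression.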

[8] = Ratio of MTC to PC50 in MTT reduction assay; Safety ratio; assay type: functional
In short: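 Safety index: MTC divided by PC50, both from MTT reduction in HT-22 cells. MTC comes from 48 h drug exposure alone; PC50 from protection against 48 h 2 mM L-HCA after 1 h pretreatment. Both estimated by linear regression.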

[9] = (§4) In vitro neurotoxicity (concentration producing 50% toxicity [TC50]) was measured by (MTT) reduction assay on murine HT-22 hippocampal cell cultures and compared to those of parent exifone,; assay type: cell-based; conditions: mouse, HT-22 hippocampal cells; read-out: TC50 (the source's name)
HT-22 [10] = assay: as §2; assay type: functional; conditions: Mus musculus, read-out: TC50 (the source's name)
HT-22 [11] = assay: as §1; assay type: functional, Mus musculus
HT-22 [12] = assay: In vitro neuroprotective activity estimated through their protective effects against L-homocysteic acid(L-HCA) cytotoxicity) on murine HT-22 hippocampal cell cultures and compared to those of exifone. (MTT reduction assay); assay type: functional, Mus musculus
HT-22 [13] = assay: as §3, with “obtained for” for “measured by”, “hip pocampal” for “hippocampal”; assay type: functional, Mus musculus
HT-22 [14] = assay: In vitro neuroprotective activity estimated through their protective effects against L-homocysteic acid(L-HCA) cytotoxicity) on murine HT-22 hippocampal cell cultures and compared to those of exifone (MTT reduction assay); assay type: functional, Mus musculus
HT-22 [15] = assay: as §4; assay type: functional; conditions: Mus musculus, read-out: TC50 (the source's name)

CC(C)(C)C1COc2c(O)ccc(C(=O)c3ccccc3)c2N1 (stereo not drawn)
MNTC [1]: 5 µM

CC(C)CCNc1ccc(C(=O)c2ccccc2)c2c1OCC(C)(C)N2
MNTC [1]: 10 µM

CC(C)CCNc1ccc(C(=O)c2ccccc2)c2c1OCC(c1ccccc1)(c1ccccc1)N2
MNTC [1]: > 250 µM

O=C(C1=CC=C(O)C2(O)OCC(CO)N=C12)c1ccccc1 (stereo not drawn)
MNTC [1]: 25 µM

O=C(c1ccccc1)c1ccc(NCc2ccccc2)c2c1NC1(CCCC1)CO2
CC50 [2]: > 250 µM
CC50 (HT-22 [3]): > 250 µM
MTC (HT-22 [4]): >250 µM
MNTC [1]: > 250 µM
PC50 (HT-22 [5]): 6.9 µM
PC50 (HT-22 [6]): 7.1 µM
Ratio [7]: > 36
Ratio [8]: > 36

O=C(c1ccccc1)c1ccc(NCc2ccccc2)c2c1NC(c1ccccc1)(c1ccccc1)CO2
MNTC [1]: > 250 µM

CC1(C)COc2c(NCCO)ccc(C(=O)c3ccccc3)c2N1
MNTC [1]: 100 µM

CC(C)(C)C1COC2(O)C(O)=CC=C(C(=O)c3ccccc3)C2=N1 (stereo not drawn)
CC50 [9]: 17.6 µM
CC50 (HT-22 [10]): 38.1 µM
MTC (HT-22 [4]): 10 µM
MTC (HT-22 [11]): 10 µM
PC50 (HT-22 [12]): 6.5 µM
PC50 (HT-22 [13]): 5.8 µM
Ratio [7]: 1.7
Ratio [8]: 1.5

O=C(c1ccccc1)c1ccc(NCCO)c2c1NC(CO)(CO)CO2
MNTC [1]: > 250 µM

CC(C)(C)C1COc2c(NCc3ccccc3)ccc(C(=O)c3ccccc3)c2N1 (stereo not drawn)
MNTC [1]: > 250 µM

CC1(C)COc2c(NC(CO)CO)ccc(C(=O)c3ccccc3)c2N1
MNTC [1]: > 250 µM

O=C(c1ccccc1)c1ccc(O)c2c1NC(CO)CO2 (stereo not drawn)
MNTC [1]: 10 µM

CC(C)(C)C1COc2c(NCCc3ccccc3)ccc(C(=O)c3ccccc3)c2N1 (stereo not drawn)
CC50 [2]: > 250 µM
CC50 (HT-22 [3]): > 250 µM
MTC (HT-22 [4]): 100 µM
MNTC [1]: 250 µM
PC50 (HT-22 [5]): 8.8 µM
PC50 (HT-22 [13]): 8.9 µM
Ratio [7]: 28
Ratio [8]: 11

CC1(CO)COc2c(NC(CO)CO)ccc(C(=O)c3ccccc3)c2N1 (stereo not drawn)
MNTC [1]: > 250 µM

O=C(c1ccccc1)c1ccc(NC(CO)CO)c2c1NC(CO)CO2 (stereo not drawn)
MNTC [1]: > 250 µM

CC(C)CNc1ccc(C(=O)c2ccccc2)c2c1OCC1(CCCC1)N2
CC50 [2]: > 250 µM
CC50 (HT-22 [3]): > 250 µM
MTC (HT-22 [4]): 10 µM
MNTC [1]: > 250 µM
PC50 (HT-22 [5]): >10 µM
PC50 (HT-22 [6]): >10 µM
Ratio [7]: < 1
Ratio [8]: < 1

CC(C)CCNc1ccc(C(=O)c2ccccc2)c2c1OCC(C(C)(C)C)N2 (stereo not drawn)
MNTC [1]: 10 µM

O=C(c1ccccc1)c1ccc(O)c2c1NC1(CCCC1)CO2
CC50 [2]: 36.4 µM
CC50 (HT-22 [3]): 37.5 µM
MTC (HT-22 [4]): 25 µM
MNTC [1]: 25 µM
PC50 (HT-22 [14]): 25 µM
PC50 (HT-22 [6]): 18.4 µM
Ratio [7]: 1.4
Ratio [8]: 1

CC1(CO)COc2c(NCCO)ccc(C(=O)c3ccccc3)c2N1 (stereo not drawn)
MNTC [1]: > 250 µM

O=C(C1=CC=C(O)C2(O)OCC3(CCCC3)N=C12)c1ccccc1 (stereo not drawn)
CC50 (HT-22 [15]): 109 µM
CC50 [2]: > 250 µM
MTC (HT-22 [4]): 50 µM
MNTC [1]: 50 µM
PC50 (HT-22 [12]): 47.4 µM
PC50 (HT-22 [13]): 40.9 µM
Ratio [7]: 1.2
Ratio [8]: 1.1

CC1(C)COc2c(NCc3ccccc3)ccc(C(=O)c3ccccc3)c2N1
MNTC [1]: > 250 µM
